# Results from ChEMBL document CHEMBL4428054, “Synthesis of Fluorescent Binaphthyl Amines That Bind c-MYC G-Quadruplex DNA and Repress c-MYC Expression” (J Med Chem, 2016).
# Calls of active or inactive are those of the source. No cut-off for these calls is given here.
# Experiments:
# dsDNA [1] = assay: Stabilization of 5'-FAM and 3'-TAMRA-labeled dsDNA (unknown origin) assessed as change in melting temperature at 5 uM by FRET assay; assay type: nucleic-acid assay
# Outline: (§1)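 FRET melting of dual-labelled (5′-FAM/3′-TAMRA) promoter quadruplexes or duplex in 60 mM potassium cacodylate buffer, pH 7.4. ΔTm is taken against ligand-free Tm. The ligand was tested across a concentration series. Maximum measurable Tm is 93 °C.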
# dsDNA [2] = assay: Stabilization of 5'-FAM and 3'-TAMRA-labeled dsDNA (unknown origin) assessed as change in melting temperature at 1 uM by FRET assay; assay type: nucleic-acid assay; outline: as §1
# HeLa [3] = assay: Induction of apoptosis in human HeLa cells assessed as viable cell level at 5 uM incubated for 24 hrs by Annexin V-FITC staining based flow cytometry; assay type: functional
# Quadruplex DNA [4] = assay: Stabilization of 5'-FAM and 3'-TAMRA-labeled c-KIT2 G-quadruplex (unknown origin) assessed as change in melting temperature at 1 uM by FRET assay; assay type: nucleic-acid assay; settings: unidentified; outline: as §1
# Quadruplex DNA [5] = assay: Stabilization of c-MYC G-quadruplex in human HeLa cells assessed as reduction in c-MYC mRNA level at 5 uM incubated for 24 hrs by RT-PCR method; assay type: cell-based; parameters: scale not given: the % may be the effect or the level left
# Outline: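 qRT-PCR on HeLa cells treated 24 h at 1.0, 2.5 or 5.0 μM. c-MYC mRNA was normalised to GAPDH and compared with 0.1% DMSO-treated control.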
# dsDNA [6] = assay: Binding affinity to dsDNA (unknown origin) in 10 mM Tris.HCl buffer containing 100 mM KCl at pH 7.4 by UV/Visible spectroscopy; assay type: nucleic-acid assay
# Quadruplex DNA [7] = assay: Stabilization of c-MYC G-quadruplex in human HeLa cells assessed as reduction in c-MYC mRNA level at 5 uM incubated for 24 hrs by Western blot method; assay type: cell-based; parameters: scale not given: the % may be the effect or the level left; settings: in the assay text read “c-MYC protein level” for “c-MYC mRNA level”
# Outline: (§2)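 Western blot of HeLa lysates after 24 h at 1, 2.5 or 5 μM, with DMSO control. c-MYC was probed, GAPDH served as loading control, and bands were quantified by densitometry.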
# HeLa [8] = assay: Cytotoxicity against human HeLa cells incubated for 24 hrs by MTT assay; assay type: functional, cell-based
# Outline: (§3)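 MTT growth-inhibition assay in HeLa, A549 and mouse C2C12 cells. Cells given 0.1% DMSO served as control. IC50 values were reported.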
# HeLa [9] = assay: Cell cycle arrest in human HeLa cells assessed as accumulation at G0/G1 phase at 5 uM incubated for 24 hrs by propidium iodide staining based flow cytometry (reference value: 61.5%); assay type: functional
# Quadruplex DNA [10] = assay: Binding affinity to pre-annealed k-RAS G-quadruplex (unknown origin) in 100 mM KCl, 10 mM Tris.HCl at pH 7.4 by fluorescence spectroscopy relative to untreated control; assay type: nucleic-acid assay, unidentified
# Outline: (§4)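 Fluorescence titration in 100 mM KCl, 10 mM Tris·HCl, pH 7.4. Excitation was 350 nm and emission was read at the 430 nm maximum. Ligand (1 μM for c-MYC) was titrated with increasing quadruplex or ds DNA, up to 20 equiv. Change in intensity was scored, and Kd was derived from the titration curves.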
# Quadruplex DNA [11] = assay: Binding affinity to pre-annealed c-MYC G-quadruplex (unknown origin) assessed as hypochromacity at 20 uM in 10 mM Tris.HCl buffer containing 100 mM KCl at pH 7.4 by UV/Visible spectroscopy; assay type: nucleic-acid assay; settings: unidentified
# Outline: (§5)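 UV–vis titration of 20 μM ligand with preannealed c-MYC quadruplex (0–1.4 equiv) in 100 mM KCl, 10 mM Tris·HCl, pH 7.4. Hypochromicity was followed at the 362 nm ligand band, because the 298 nm band overlaps DNA absorbance. Kd was fitted with the Hill 1 equation.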
# C2C12 = assay: Cytotoxicity against mouse C2C12 cells incubated for 24 hrs by MTT assay; assay type: cell-based; settings: C2C12, 24 h; outline: as §3
# Quadruplex DNA [12] = assay: Binding affinity to pre-annealed c-KIT1 G-quadruplex (unknown origin) in 100 mM KCl, 10 mM Tris.HCl at pH 7.4 by fluorescence spectroscopy relative to untreated control; assay type: nucleic-acid assay, unidentified; outline: as §4
# [13] = Drug localization in nucleus of human HeLa cells at 5 uM incubated for 2 hrs by fluorescence microscopy; assay type: ADME, subcellular
# Outline: (§6)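 Intrinsic ligand fluorescence imaged by fluorescence microscopy in HeLa cells after 2 h at 5.0 μM. Merged images were used to assign nuclear versus cytoplasmic localisation.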
# HeLa [14] = assay: Induction of apoptosis in human HeLa cells assessed as early apoptotic cells level at 5 uM incubated for 24 hrs by Annexin V-FITC staining based flow cytometry (reference value: 1.1%); assay type: functional
# Quadruplex DNA [15] = assay: Effect on parallel topology of c-MYC G-quadruplex (unknown origin) at 0 to 5 equivalent by CD spectroscopy; assay type: nucleic-acid assay; settings: unidentified
# [16] = Drug localization in cytoplasm of human HeLa cells at 5 uM incubated for 2 hrs by fluorescence microscopy; assay type: ADME, subcellular; outline: as §6
# HeLa [17] = assay: Cell cycle arrest in human HeLa cells assessed as accumulation at subG1 phase at 5 uM incubated for 24 hrs by propidium iodide staining based flow cytometry (reference value: 2.2%); assay type: functional
# Quadruplex DNA [18] = assay: Binding affinity to c-MYC G-quadruplex (unknown origin) by 1H-NMR spectroscopy; assay type: nucleic-acid assay; settings: unidentified
# Outline: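 1D 1H NMR of c-MYC quadruplex DNA at different ligand:DNA ratios, monitoring imino and aromatic regions against partial signal assignments. Chemical shift perturbation or line broadening was noted separately at ratios below 1 and at ratios of 1 or above.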
# dsDNA [19] = assay: Binding affinity to 20 equivalents of dsDNA (unknown origin) in 100 mM KCl, 10 mM Tris.HCl at pH 7.4 by fluorescence spectroscopy relative to untreated control; assay type: nucleic-acid assay; outline: as §4
# Quadruplex DNA [20] = assay: Binding affinity to pre-annealed c-KIT2 G-quadruplex (unknown origin) in 100 mM KCl, 10 mM Tris.HCl at pH 7.4 by fluorescence spectroscopy relative to untreated control; assay type: nucleic-acid assay, unidentified; outline: as §4
# Quadruplex DNA [21] = assay: Stabilization of 5'-FAM and 3'-TAMRA-labeled c-MYC G-quadruplex (unknown origin) assessed as change in melting temperature at 1 uM in presence of 100 nM to 10 uM dsDNA by FRET assay; assay type: nucleic-acid assay; settings: unidentified
# HeLa [22] = assay: Effect on GAPDH protein expression in human HeLa cells at 1 to 5 uM incubated for 24 hrs by Western blot method; assay type: ADME, cell-based; outline: as §2
# Quadruplex DNA [23] = assay: Stabilization of 5'-FAM and 3'-TAMRA-labeled c-MYC G-quadruplex (unknown origin) assessed as change in melting temperature at 1 uM by FRET assay; assay type: nucleic-acid assay; settings: unidentified; outline: as §1
# Quadruplex DNA [24] = assay: Stabilization of 5'-FAM and 3'-TAMRA-labeled k-RAS G-quadruplex (unknown origin) assessed as change in melting temperature at 1 uM in presence of 100 nM to 10 uM dsDNA by FRET assay; assay type: nucleic-acid assay; settings: unidentified
# HeLa [25] = assay: Induction of apoptosis in human HeLa cells assessed as late apoptotic cells level at 5 uM incubated for 24 hrs by Annexin V-FITC staining based flow cytometry (reference value: 0.8%); assay type: functional
# Quadruplex DNA [26] = assay: Stabilization of 5'-FAM and 3'-TAMRA-labeled c-KIT2 G-quadruplex (unknown origin) assessed as change in melting temperature at 1 uM in presence of 100 nM to 10 uM dsDNA by FRET assay; assay type: nucleic-acid assay; settings: unidentified
# HeLa [27] = assay: Cell cycle arrest in human HeLa cells assessed as accumulation at G2/M phase at 5 uM incubated for 24 hrs by propidium iodide staining based flow cytometry (reference value: 25.5%); assay type: functional
# HeLa [28] = assay: Effect on GAPDH mRNA expression in human HeLa cells at 1 to 5 uM incubated for 24 hrs by RT-PCR method; assay type: ADME, cell-based
# Quadruplex DNA [29] = assay: Binding affinity to pre-annealed c-MYC G-quadruplex (unknown origin) in 100 mM KCl, 10 mM Tris.HCl at pH 7.4 by fluorescence spectroscopy relative to untreated control; assay type: nucleic-acid assay, unidentified; outline: as §4
# unidentified [30] = assay: Selectivity for 5'-FAM and 3'-TAMRA-labeled c-MYC G-quadruplex (unknown origin) over 5'-FAM and 3'-TAMRA-labeled c-KIT2 G-quadruplex (unknown origin)
# Quadruplex DNA [31] = assay: Stabilization of 5'-FAM and 3'-TAMRA-labeled k-RAS G-quadruplex (unknown origin) assessed as change in melting temperature at 1 uM by FRET assay; assay type: nucleic-acid assay; settings: unidentified; outline: as §1
# Quadruplex DNA [32] = assay: Stabilization of 5'-FAM and 3'-TAMRA-labeled c-KIT1 G-quadruplex (unknown origin) assessed as change in melting temperature at 1 uM by FRET assay; assay type: nucleic-acid assay; settings: unidentified; outline: as §1
# HeLa [33] = assay: Induction of apoptosis in human HeLa cells assessed as necrotic cells level at 5 uM incubated for 24 hrs by Annexin V-FITC staining based flow cytometry (reference value: 0.1%); assay type: functional
# unidentified [34] = assay: Selectivity for 5'-FAM and 3'-TAMRA-labeled c-MYC G-quadruplex (unknown origin) over 5'-FAM and 3'-TAMRA-labeled k-RAS G-quadruplex (unknown origin)
# Quadruplex DNA [35] = assay: Binding affinity to pre-annealed c-MYC G-quadruplex (unknown origin) assessed as increase in fluorescence intensity at 1 uM in 100 mM KCl, 10 mM Tris.HCl at pH 7.4 by fluorescence spectroscopy relative to untreated control; assay type: nucleic-acid assay; settings: unidentified; outline: as §4
# HeLa [36] = assay: Cell cycle arrest in human HeLa cells assessed as accumulation at S phase at 5 uM incubated for 24 hrs by propidium iodide staining based flow cytometry (reference value: 10.8%); assay type: functional
# Quadruplex DNA [37] = assay: Stabilization of 5'-FAM and 3'-TAMRA-labeled c-KIT1 G-quadruplex (unknown origin) assessed as change in melting temperature at 1 uM in presence of 100 nM to 10 uM dsDNA by FRET assay; assay type: nucleic-acid assay; settings: unidentified
# A549 = assay: Cytotoxicity against human A549 cells incubated for 24 hrs by MTT assay; assay type: functional, cell-based; settings: A549, 24 h; outline: as §3
# Quadruplex DNA [38] = assay: Binding affinity to pre-annealed c-MYC G-quadruplex (unknown origin) in 10 mM Tris.HCl buffer containing 100 mM KCl at pH 7.4 by UV/Visible spectroscopy; assay type: nucleic-acid assay, unidentified; outline: as §5
# [39] = Selectivity for 5'-FAM and 3'-TAMRA-labeled c-MYC G-qudaruplex (unknown origin) over 5'-FAM and 3'-TAMRA-labeled c-KIT1 G-qudaruplex (unknown origin)
smiles,measurement,setting,value
CN(C)CCCn1cc(CNC(=O)c2ccc(Nc3ccc(-c4ccc(Nc5ccc(C(=O)NCc6cn(CCCN(C)C)nn6)cc5)c5ccccc45)c4ccccc34)cc2)nn1,Activity,dsDNA [1],inactive
same,ΔTm,dsDNA [2],2 °C
same,Activity,HeLa [3],Active
same,ΔTm,Quadruplex DNA [4],15 °C
same,Activity,Quadruplex DNA [5],58%
same,Activity,dsDNA [6],inactive
same,Activity,Quadruplex DNA [7],68%
same,IC50,HeLa [8],5.53 µM
same,Activity,HeLa [9],33.7%
same,Kd,Quadruplex DNA [10],11.4 to 13.8 µM
same,Activity,Quadruplex DNA [11],37%
same,IC50,C2C12,≥ 40 µM
same,Kd,Quadruplex DNA [12],10.2 µM
same,Drug uptake,[13],Active
same,Activity,HeLa [14],55.9%
same,Activity,Quadruplex DNA [15],inactive
same,Drug uptake,[16],Active
same,Activity,HeLa [17],32.2%
same,Activity,Quadruplex DNA [18],Active
same,Activity,dsDNA [19],inactive
same,Kd,Quadruplex DNA [20],11.1 µM
same,Activity,Quadruplex DNA [21],Active
same,Activity,HeLa [22],Non-Toxic
same,ΔTm,Quadruplex DNA [23],23 °C
same,Activity,Quadruplex DNA [24],Active
same,Activity,HeLa [25],12%
same,Activity,Quadruplex DNA [26],Active
same,Activity,HeLa [27],29.9%
same,Activity,HeLa [28],Non-Toxic
same,Kd,Quadruplex DNA [29],4.2 µM
same,Selectivity ratio,unidentified [30],3 to 5
same,ΔTm,Quadruplex DNA [31],22 °C
same,ΔTm,Quadruplex DNA [32],11 °C
same,Activity,HeLa [33],0.6%
same,Selectivity ratio,unidentified [34],3 to 5
same,fold change (FC),Quadruplex DNA [35],3.5
same,Activity,HeLa [36],4.2%
same,Activity,Quadruplex DNA [37],Active
same,IC50,A549,≥ 40 µM
same,Kd,Quadruplex DNA [38],4.4 µM
same,Selectivity ratio,[39],3 to 5
